# Source: ChEMBL document CHEMBL1255284, “Aspergillus section Fumigati: antifungal susceptibility patterns and sequence-based identification” (2008)
# Key:
# Aspergillus lentulus [1] = test: Antimicrobial activity against Aspergillus lentulus isolate CNM-CM-1290 obtained from sputum of patient after 48 hrs by broth microdilution method; assay type: functional; conditions: isolate CNM-CM-1290, 48 h
# Summary of the method: (§1)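 CLSI M38-A broth microdilution with modifications: RPMI 1640 with L-glutamine, 2% glucose, buffered to pH 7 with 0.165 M MOPS. Inoculum of 1 × 10^5 to 5 × 10^5 CFU/ml from 3- to 5-day-old cultures. Incubated 35°C, 48 h, humid. Visual reading with a mirror. MIC is complete growth inhibition; echinocandin MEC is hyphal morphological alteration. Azoles 8 to 0.015 μg/ml; others 16 to 0.03 μg/ml.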
# Neosartorya hiratsukae [2] = test: Antimicrobial activity against Neosartorya hiratsukae isolate CNM-CM-3305 obtained from skin of patient after 48 hrs by broth microdilution method; assay type: functional; conditions: Aspergillus hiratsukae, isolate CNM-CM-3305, 48 h; summary of the method: as §1
# [3] = tested on: Neosartorya pseudofischeri; test: Antimicrobial activity against Neosartorya pseudofischeri isolate CNM-CM-3914 obtained from nail of patient after 48 hrs by broth microdilution method; assay type: functional; conditions: Aspergillus thermomutatus, isolate CNM-CM-3914, 48 h
# Summary of the method: (§2)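 CLSI M38-A broth microdilution with modifications: RPMI 1640 with L-glutamine, MOPS-buffered to pH 7, plus 2% glucose. Inoculum 1 × 10^5 to 5 × 10^5 CFU/ml from 3–5-day cultures. Incubated at 35°C for 48 h, humid. Read visually with a mirror. MIC = complete growth inhibition; echinocandin MEC = altered hyphal morphology. QC strain A. fumigatus ATCC 2004305.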
# Aspergillus lentulus [4] = test: Antimicrobial activity against Aspergillus lentulus isolate CNM-CM-4415 obtained from sputum of patient after 48 hrs by broth microdilution method; assay type: functional; conditions: isolate CNM-CM-4415, 48 h; summary of the method: as §1
# Aspergillus lentulus [5] = test: Antimicrobial activity against Aspergillus lentulus isolate CNM-CM-3583 obtained from sputum of patient after 48 hrs by broth microdilution method; assay type: functional; conditions: isolate CNM-CM-3583, 48 h; summary of the method: as §1
# Aspergillus lentulus [6] = test: Antimicrobial activity against Aspergillus lentulus isolate CNM-CM-3537 obtained from sputum of patient after 48 hrs by broth microdilution method; assay type: functional; conditions: isolate CNM-CM-3537, 48 h; summary of the method: as §1
# Neosartorya hiratsukae [7] = test: Antimicrobial activity against Neosartorya hiratsukae isolate CNM-CM-3303 obtained from skin of patient after 48 hrs by broth microdilution method; assay type: functional; conditions: Aspergillus hiratsukae, isolate CNM-CM-3303, 48 h; summary of the method: as §1
# Aspergillus lentulus [8] = test: Antimicrobial activity against Aspergillus lentulus isolate CNM-CM-4420 obtained from nail of patient after 48 hrs by broth microdilution method; assay type: functional; conditions: isolate CNM-CM-4420, 48 h; summary of the method: as §1
# Aspergillus lentulus [9] = test: Antimicrobial activity against Aspergillus lentulus isolate CNM-CM-3134 obtained from sputum of patient after 48 hrs by broth microdilution method; assay type: functional; conditions: isolate CNM-CM-3134, 48 h; summary of the method: as §1
# [10] = tested on: Neosartorya pseudofischeri; test: Antimicrobial activity against Neosartorya pseudofischeri isolate CNM-CM-2270 obtained from sputum of patient after 48 hrs by broth microdilution method; assay type: functional; conditions: Aspergillus thermomutatus, isolate CNM-CM-2270, 48 h; summary of the method: as §2
# [11] = tested on: Neosartorya pseudofischeri; test: Antimicrobial activity against Neosartorya pseudofischeri isolate CNM-CM-4060 obtained from sputum of patient after 48 hrs by broth microdilution method; assay type: functional; conditions: Aspergillus thermomutatus; summary of the method: as §2
# [12] = tested on: Aspergillus fumisynnematus; test: Antimicrobial activity against Aspergillus fumisynnematus isolate CNM-CM-4063 obtained from bronchoalveolar aspirate of patient after 48 hrs by broth microdilution method; assay type: functional; conditions: isolate CNM-CM-4063, Lung; summary of the method: as §1
# Aspergillus viridinutans [13] = test: Antimicrobial activity against Aspergillus viridinutans isolate CNM-CM-4518 obtained from nail of patient after 48 hrs by broth microdilution method; assay type: functional; conditions: isolate CNM-CM-4518, 48 h; summary of the method: as §1
# [14] = tested on: Neosartorya pseudofischeri; test: Antimicrobial activity against Neosartorya pseudofischeri isolate CNM-CM-3769 obtained from sputum of patient after 48 hrs by broth microdilution method; assay type: functional; conditions: Aspergillus thermomutatus; summary of the method: as §2
# Neosartorya hiratsukae [15] = test: Antimicrobial activity against Neosartorya hiratsukae isolate CNM-CM-3764 obtained from oropharyngeal exudate of patient after 48 hrs by broth microdilution method; assay type: functional; conditions: Aspergillus hiratsukae, isolate CNM-CM-3764, 48 h; summary of the method: as §1
# Aspergillus lentulus [16] = test: Antimicrobial activity against Aspergillus lentulus isolate CNM-CM-4426 obtained from sputum of patient after 48 hrs by broth microdilution method; assay type: functional; conditions: isolate CNM-CM-4426, 48 h; summary of the method: as §1
# Aspergillus fumigatus = test: Antimicrobial activity against Aspergillus fumigatus ATCC 2004305 after 48 hrs by broth microdilution method; assay type: functional; conditions: ATCC 2004305, 48 h
# Aspergillus lentulus [17] = test: Antimicrobial activity against Aspergillus lentulus isolate CNM-CM-4370 obtained from sputum of patient after 48 hrs by broth microdilution method; assay type: functional; conditions: isolate CNM-CM-4370, 48 h; summary of the method: as §1
# Aspergillus lentulus [18] = test: Antimicrobial activity against Aspergillus lentulus isolate CNM-CM-3364 obtained from bronchoalveolar lavage fluid of patient after 48 hrs by broth microdilution method; assay type: functional; conditions: isolate CNM-CM-3364, Lung; summary of the method: as §1
# Neosartorya hiratsukae [19] = test: Antimicrobial activity against Neosartorya hiratsukae isolate CNM-CM-3740 obtained from oropharyngeal exudate of patient after 48 hrs by broth microdilution method; assay type: functional; conditions: Aspergillus hiratsukae, isolate CNM-CM-3740, 48 h; summary of the method: as §1
# Aspergillus lentulus [20] = test: Antimicrobial activity against Aspergillus lentulus isolate CNM-CM-3599 obtained from sputum of patient after 48 hrs by broth microdilution method; assay type: functional; conditions: isolate CNM-CM-3599, 48 h; summary of the method: as §1
# Aspergillus viridinutans [21] = test: Antimicrobial activity against Aspergillus viridinutans isolate CNM-CM-3147 obtained from oropharyngeal exudate of patient after 48 hrs by broth microdilution method; assay type: functional; conditions: isolate CNM-CM-3147, 48 h; summary of the method: as §1
# Aspergillus lentulus [22] = test: Antimicrobial activity against Aspergillus lentulus isolate CNM-CM-4387 obtained from sputum of patient after 48 hrs by broth microdilution method; assay type: functional; conditions: isolate CNM-CM-4387, 48 h; summary of the method: as §1
# Aspergillus lentulus [23] = test: Antimicrobial activity against Aspergillus lentulus isolate CNM-CM-4330 obtained from sputum of patient after 48 hrs by broth microdilution method; assay type: functional; conditions: isolate CNM-CM-4330, 48 h; summary of the method: as §1
# Neosartorya hiratsukae [24] = test: Antimicrobial activity against Neosartorya hiratsukae isolate CNM-CM-4328 obtained from cornea of patient after 48 hrs by broth microdilution method; assay type: functional; conditions: Aspergillus hiratsukae, isolate CNM-CM-4328, Cornea; summary of the method: as §1
# Aspergillus lentulus [25] = test: Antimicrobial activity against Aspergillus lentulus isolate CNM-CM-4428 obtained from skin of patient after 48 hrs by broth microdilution method; assay type: functional; conditions: isolate CNM-CM-4428, 48 h; summary of the method: as §1
# [26] = tested on: Aspergillus fumigatiaffinis; test: Antimicrobial activity against Aspergillus fumigatiaffinis isolate CNM-CM-2280 obtained from sputum of patient after 48 hrs by broth microdilution method; conditions: isolate CNM-CM-2280, 48 h
# [27] = tested on: Aspergillus fumigatiaffinis; test: Antimicrobial activity against Aspergillus fumigatiaffinis isolate CNM-CM-3227 obtained from bronchoalveolar lavage fluid of patient after 48 hrs by broth microdilution method; conditions: isolate CNM-CM-3227, Lung
# Aspergillus lentulus [28] = test: Antimicrobial activity against Aspergillus lentulus isolate CNM-CM-3538 obtained from sputum of patient after 48 hrs by broth microdilution method; assay type: functional; conditions: isolate CNM-CM-3538, 48 h; summary of the method: as §1
smiles,measurement,setting,value
C[C@@H]1[C@H](O)[C@@H](C)/C=C/C=C/C=C/C=C/C=C/C=C/C=C/[C@H](O[C@@H]2O[C@H](C)[C@@H](O)[C@H](N)[C@@H]2O)C[C@@H]2O[C@](O)(C[C@@H](O)C[C@@H](O)[C@H](O)CC[C@@H](O)C[C@@H](O)CC(=O)O[C@H]1C)C[C@H](O)[C@H]2C(=O)O [AMPHOTERICIN B],MIC,Aspergillus lentulus [1],4.5 µg/mL
same,MIC,Neosartorya hiratsukae [2],0.31 µg/mL
same,MIC,[3],0.25 µg/mL
same,MIC,Aspergillus lentulus [4],6 µg/mL
same,MIC,Aspergillus lentulus [5],8 µg/mL
same,MIC,Aspergillus lentulus [6],7 µg/mL
same,MIC,Neosartorya hiratsukae [7],0.5 µg/mL
same,MIC,Aspergillus lentulus [8],10.7 µg/mL
same,MIC,Aspergillus lentulus [9],10 µg/mL
same,MIC,[10],0.17 µg/mL
same,MIC,[11],0.25 µg/mL
same,MIC,[12],1 µg/mL
same,MIC,Aspergillus viridinutans [13],0.37 µg/mL
same,MIC,[14],1 µg/mL
same,MIC,Neosartorya hiratsukae [15],1 µg/mL
same,MIC,Aspergillus lentulus [16],12 µg/mL
same,MIC,Aspergillus fumigatus,0.25 µg/mL
same,MIC,Aspergillus lentulus [17],7.33 µg/mL
same,MIC,Aspergillus lentulus [18],8.4 µg/mL
same,MIC,Neosartorya hiratsukae [19],0.66 µg/mL
same,MIC,Aspergillus lentulus [20],2.66 µg/mL
same,MIC,Aspergillus viridinutans [21],0.58 µg/mL
same,MIC,Aspergillus lentulus [22],6 µg/mL
same,MIC,Aspergillus lentulus [23],8 µg/mL
same,MIC,Neosartorya hiratsukae [24],0.75 µg/mL
same,MIC,Aspergillus lentulus [25],12 µg/mL
same,MIC,[26],16 µg/mL
same,MIC,[27],8 µg/mL
same,MIC,Aspergillus lentulus [28],7.25 µg/mL
CC[C@H](C)C[C@H](C)CCCCCCCCC(=O)N[C@H]1C[C@@H](O)[C@@H](NCCN)NC(=O)[C@@H]2[C@@H](O)CCN2C(=O)[C@H]([C@H](O)CCN)NC(=O)[C@H]([C@H](O)[C@@H](O)c2ccc(O)cc2)NC(=O)[C@@H]2C[C@@H](O)CN2C(=O)[C@H]([C@@H](C)O)NC1=O [CASPOFUNGIN],minimal effective concentration,Aspergillus lentulus [1]; read-out: MEC,0.28 µg/mL
same,minimal effective concentration,Neosartorya hiratsukae [2]; read-out: MEC,0.03 µg/mL
same,minimal effective concentration,[3]; read-out: MEC,1 µg/mL
same,minimal effective concentration,Aspergillus lentulus [4]; read-out: MEC,0.25 µg/mL
same,minimal effective concentration,Aspergillus lentulus [5]; read-out: MEC,1 µg/mL
same,minimal effective concentration,Aspergillus lentulus [6]; read-out: MEC,0.42 µg/mL
same,minimal effective concentration,Neosartorya hiratsukae [7]; read-out: MEC,0.34 µg/mL
same,minimal effective concentration,Aspergillus lentulus [8]; read-out: MEC,0.33 µg/mL
same,minimal effective concentration,Aspergillus lentulus [9]; read-out: MEC,0.38 µg/mL
same,minimal effective concentration,[10]; read-out: MEC,0.51 µg/mL
same,minimal effective concentration,[11]; read-out: MEC,0.62 µg/mL
same,minimal effective concentration,[12]; read-out: MEC,0.5 µg/mL
same,minimal effective concentration,Aspergillus viridinutans [13]; read-out: MEC,1 µg/mL
same,minimal effective concentration,[14]; read-out: MEC,0.12 µg/mL
same,minimal effective concentration,Neosartorya hiratsukae [15]; read-out: MEC,0.26 µg/mL
same,minimal effective concentration,Aspergillus lentulus [16]; read-out: MEC,0.22 µg/mL
same,minimal effective concentration,Aspergillus fumigatus; read-out: MEC,0.12 µg/mL
same,minimal effective concentration,Aspergillus lentulus [17]; read-out: MEC,0.91 µg/mL
same,minimal effective concentration,Aspergillus lentulus [18]; read-out: MEC,0.18 µg/mL
same,minimal effective concentration,Neosartorya hiratsukae [19]; read-out: MEC,0.66 µg/mL
same,minimal effective concentration,Aspergillus lentulus [20]; read-out: MEC,0.26 µg/mL
same,minimal effective concentration,Aspergillus viridinutans [21]; read-out: MEC,0.67 µg/mL
same,minimal effective concentration,Aspergillus lentulus [22]; read-out: MEC,0.25 µg/mL
same,minimal effective concentration,Aspergillus lentulus [23]; read-out: MEC,1.2 µg/mL
same,minimal effective concentration,Neosartorya hiratsukae [24]; read-out: MEC,0.03 µg/mL
same,minimal effective concentration,Aspergillus lentulus [25]; read-out: MEC,0.29 µg/mL
same,minimal effective concentration,[26]; read-out: MEC,1.3 µg/mL
same,minimal effective concentration,[27]; read-out: MEC,0.16 µg/mL
same,minimal effective concentration,Aspergillus lentulus [28]; read-out: MEC,0.11 µg/mL
